Columns and labels:
[1] = test system: Mus musculus; test: Relative anticonvulsant potency in frings mice by intraperitoneal administration expressed as effective dose; type: functional; conditions: ip
Summary of the method: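 Frings audiogenic seizure-susceptible mice of both sexes (18–25 g), in groups of eight, given varying ip doses. At the time of peak effect, each mouse was exposed to a 110 dB (11 kHz) sound for 20 s and observed for 25 s. Absence of hindlimb tonic extension counted as protection. ED50 by probit analysis.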

[2] = test system: Mus musculus; test: Relative anticonvulsant potency in frings mice by peroral administration expressed as effective dose; type: functional; conditions: po
[3] = test system: Mus musculus; test: Lethality in mice following 60 mg/kg/day ip dose; 8/8; type: ADME, organism-based; design: route intraperitoneal; conditions: in vivo
[4] = biological target: Glutamate NMDA receptor; test: The compound was tested in vitro for the displacement of the radioligand (+)-[3H]-MK-801 from synaptic plasma membranes from rat cortex against N-methyl-D-aspartate glutamate receptor; type: cell-free
[5] = test system: Mus musculus; test: Lethality in mice following 30 mg/kg/day ip dose; 4/7; type: ADME, organism-based; design: route intraperitoneal; conditions: in vivo
[6] = biological target: Glutamate NMDA receptor; test: The compound was tested in vitro for the inhibition of N-methyl-D-aspartate glutamate receptor in rat cerebellar granule cells (RCGCs).
Summary of the method: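 Cultured rat cerebellar granule cells; cytosolic calcium rise stimulated by NMDA (50 µM) plus glycine (1 µM). Multiple cumulative concentration–response curves with at least five concentrations per test substance; IC50 by logit analysis.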

[7] = Relative anticonvulsant potency in frings mice by peroral administration expressed as toxic dose; type: ADME, organism-based; conditions: mouse, in vivo, po

## NCCC(c1cccc(F)c1)c1cccc(F)c1
[1]
  ED50: 2.1 mg/kg
[2]
  ED50: 9.7 mg/kg

## CC(N)CC(c1cccc(F)c1)c1cccc(F)c1 (configuration not stated)
[1]
  ED50: 4.9 mg/kg
[2]
  ED50: 5.1 mg/kg
[3]
  Lethality: Lethal
[4]
  IC50: 1040 nM
[5]
  Lethality: Lethal
[6]
  IC50: 145 nM
[7]
  TD50: 18.3 mg/kg

## C[C@H](N)CC(c1cccc(F)c1)c1cccc(F)c1
[1]
  ED50: 2.7 mg/kg
[2]
  ED50: 7.3 mg/kg
[4]
  IC50: 762 nM
[6]
  IC50: 89 nM
[7]
  TD50: 18.6 mg/kg

## C[C@@H](N)CC(c1cccc(F)c1)c1cccc(F)c1
[1]
  ED50: 9.1 mg/kg
[4]
  IC50: 4500 nM
[6]
  IC50: 1110 nM

— ChEMBL document CHEMBL1132793, “Chiral synthesis and pharmacological evaluation of NPS 1407: a potent, stereoselective NMDA receptor antagonist” (Bioorg Med Chem Lett, 2000)
